High-throughput results deposited in PubChem BioAssay by Broad Institute.
HIV Env fusion – inhibitors of HIV-1 Env-driven cell-cell fusion, primary screen, HeLa-JRFL effector, CEM21 target cells, luciferase; inhibition, % at 12.3 µM; 360,000 tested, 1.1% active;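 active = mean replicate inhibition score of at least 50 and every replicate individually at or above 50; inconclusive = only one of the two criteria met; inactive = mean below 50 and not all replicates reaching 50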;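 note: 0% = plate neutral controls and 100% = maraviroc near 300 nM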
PAX8 inh HTS – inhibitors of PAX8-driven TPO luciferase reporter, primary screen, RMG-I cells, single concentration; SteadyGlo, 24 h; inhibition, % at 12.6 µM; 360,000 tested, 1.2% active; AID 652154, 2013;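 active = mean replicate inhibition at least 60% with every replicate also reaching 60%; inconclusive = only one of the two criteria is met; inactive = mean below 60% and not all replicates reaching 60%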;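 note: luciferase light reporting Pax8 driven TPO promoter activity; plate controls were median of neutral control wells for no effect and mitoxantrone controls for full effect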
EWS-Fli block – EWS/Fli-driven NR0B1 reporter inhibitors, primary screen, A673 cells, NR0B1 luciferase, luminescence, MLPCN library; viability-normalised; inhibition, % at 12.6 µM; 350,000 tested, 0.67% active;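 active = mean inhibition of at least 50% after viability correction, with every replicate also passing that limit; inconclusive = mean reaches 50% but only one of two replicates passes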;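 note: firefly luciferase signal divided by Alamar Blue viability fluorescence both relative to DMSO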
N-glyco inh – increase of ERlucT glycosylation luciferase signal, primary screen, N-linked glycosylation inhibitor project, D54 ERlucT cells, luminescence, set 2. D54 ERlucT glycosylation luciferase reporter, 24 h; percent of 100 nM tunicamycin response. reporter increase, % at 12.5 µM. 360,000 tested, 0.23% active;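 active = mean luciferase reporter signal, scaled so untreated is 0 and the glycosylation-blocking control 100, at or above a set limit in every replicate; inconclusive = mean reaches the limit but not every replicate does; inactive = mean below the limit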;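 note: luciferase carries N-glycosylation sites so blocking glycosylation raises the light; 0% = median of neutral control wells and 100% = median of 100 nM tunicamycin wells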
MLL AF4-AF9 inh – inhibitors of AF4 peptide binding to AF9, primary screen, biochemical, AlphaScreen, biotin-AF4 peptide, FLAG-AF9, single point; inhibition, % at 10 µM; 350,000 tested, 0.47% active; AID 651704, 2012;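 active = every replicate reaching a set inhibition limit, whatever the replicate mean, cut at about 25% in these data; inconclusive = mean inhibition reaches that limit but some replicates miss it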;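 note: 0% = plate neutral control median and 100% = total signal loss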
Target sequence (P42568 whole entry, looked up): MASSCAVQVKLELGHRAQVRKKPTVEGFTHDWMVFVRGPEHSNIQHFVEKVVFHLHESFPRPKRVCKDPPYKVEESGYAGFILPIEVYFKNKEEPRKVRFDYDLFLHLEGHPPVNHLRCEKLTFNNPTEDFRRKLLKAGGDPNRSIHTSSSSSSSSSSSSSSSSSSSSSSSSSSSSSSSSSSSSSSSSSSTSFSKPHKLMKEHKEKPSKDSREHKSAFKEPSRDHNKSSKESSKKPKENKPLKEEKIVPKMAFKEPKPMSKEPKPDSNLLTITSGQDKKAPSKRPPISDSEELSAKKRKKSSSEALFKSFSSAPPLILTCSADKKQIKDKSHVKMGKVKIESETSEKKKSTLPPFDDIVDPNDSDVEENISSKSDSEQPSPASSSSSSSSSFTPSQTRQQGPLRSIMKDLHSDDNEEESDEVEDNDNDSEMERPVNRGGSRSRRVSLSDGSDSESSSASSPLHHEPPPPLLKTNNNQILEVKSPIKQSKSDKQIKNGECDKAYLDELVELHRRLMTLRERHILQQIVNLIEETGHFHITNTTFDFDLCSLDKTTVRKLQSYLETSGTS
FN deposit inh – inhibitors of fibronectin matrix deposition, primary screen, AH1F cells, Alexa488-fibronectin fluorescence, plate reader | AH1F fibroblasts, overnight | inhibition, % at 12.6 µM | 350,000 tested, 0.086% active | AID 743247, 2014;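 active = mean inhibition across replicates of 30% or more, regardless of how many single replicates reach that level; inconclusive = mean under 30% yet at least half of replicates reach 30%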;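 note: positive control wells lacked labelled fibronectin entirely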
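Material: AH1F fibroblasts assembling fluorescent fibronectin matrix; amount: 10000 AH1F cells/well; medium: DMEM, 2% serum; reagent: Alexa488-fibronectin, 24 nM final in well; dosing: single compound dose, delivered by pin transfer; incubation: 1 h adhesion, overnight exposure; detection: fluorescence after three HBSS washes, excitation 485 nm, emission 525 nm; measure: fibronectin deposition inhibition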
Numbers without * were called inactive; u = inconclusive; x = no result shown; [ ] = another dose, or the depositor's remark. This is a sample that favours compounds with a hit; in the whole collection about 2.5% have one here.

SMILES	HIV Env fusion	PAX8 inh HTS	EWS-Fli block	N-glyco inh	MLL AF4-AF9 inh	FN deposit inh
CCCNC(=O)[C@@H]1[C@@H](CO)[C@@H]2Cn3c(cccc3=O)[C@@H]2N1C(=O)C1CC1	x	x	-1	x	-2	x
O=C(CC1CC1)N1[C@H](CO)[C@@H](c2ccccc2)C12CN(Cc1ccncc1)C2	x	-14	0	x	0	x
COCC#Cc1cnc2c(c1)C(=O)N([C@@H](C)CO)C[C@@H](C)[C@@H](CN(C)C(=O)Nc1ccccc1F)O2	-24[16.7 µM]	x	-17	x	-2	-9
CCN(CC)CCCN(C(=O)c1ccco1)c1nc(-c2ccc(Cl)cc2)cs1	-30	13	36	0	26*	-3
Cc1cccn2c(=O)c3cc(C(=O)NC4CCCC4)c(=N)n(CCc4ccccc4)c3nc12	-12	6	-3	30*	-4	-6
O=C(c1ccccc1-c1ccccc1)N1CCN(c2ccccn2)CC1	15	x	x	50*	x	2
CN(c1ncnc(N)c1[N+](=O)[O-])C1CCS(=O)(=O)C1 (stereo not drawn)	59*	25	7	-10	-5	12
COc1ccc(CN(C)C[C@@H]2OCCCC[C@H](C)Oc3ccc(NS(=O)(=O)c4c(C)noc4C)cc3C(=O)N([C@@H](C)CO)C[C@H]2C)cc1	x	-15	4	x	-1	x
Cc1nn(C)c(C)c1/C=C/C(=O)c1ccc(Cl)cc1Cl	56*	30	-5	-3	5	1
CC1=CC(=C2C(=O)c3ccccc3C2=O)C=C(C)O1	-33	-15	x	3	x	4
COc1cccc(-c2ccc([C@@H]3[C@H]4CN(Cc5cncnc5)CCCCN4[C@H]3CO)cc2)c1	x	-14	-7	x	x	x
C[C@@H]1CN([C@H](C)CO)C(=O)c2cc(NC(=O)c3ccccc3)ccc2O[C@@H](C)CCCCO[C@@H]1CN(C)Cc1ccc(Cl)c(Cl)c1	10[16.7 µM]	51	2	x	-1	15
COc1cc(C(=O)NC2CCCc3ccccc32)cc(OC)c1C (stereo not drawn)	30	5	10	-3	-2	-3
CCN(c1ccccc1)S(=O)(=O)c1ccc(C(=O)Nc2c(C)n(C)n(-c3ccccc3)c2=O)cc1	57*	7	3	4	-7	x
CC(=O)Nc1cc(-c2ccc(N3CCN(C)CC3)cc2)cn2c(-c3ccc(F)c(Cl)c3)cnc12	-7	-2	12	-10	27*	-7
C[C@H](CO)N1C[C@H](C)[C@@H](CN(C)Cc2ccc(Cl)c(Cl)c2)OCCCC[C@H](C)Oc2ccc(NC(=O)Nc3ccccc3)cc2C1=O	11[16.7 µM]	87*	9	x	-1	-3
CCc1ccccc1NC(=O)CN(C)C(=O)Cn1ncc(Cl)c(Cl)c1=O	-143	68*	63*	-8	-1	13
O=C1CC(c2ccsc2)c2ccc3ccccc3c2N1 (stereo not drawn)	33	0	-12	2	2	-13
CCCCCC(CC(=O)NO)C(=O)NC(C(=O)N1CCCC1CO)C(C)C (stereo not drawn)	-8	90*	-10	9	-4	-6
C[C@@H]1CN([C@H](C)CO)C(=O)c2cc(C#Cc3ccncc3)cnc2O[C@H]1CN(C)CC1CCCC1	-26[16.7 µM]	-11	-11	x	-7	3
CC=Cc1ccc2n(c1=O)C[C@@H]1[C@@H](CO)[C@H](C(=O)NCC3CC3)N(C(=O)CC3CC3)[C@H]21 (mixture of isomers)	x	-1	-9	x	-2	x
Cc1nc(N/N=C/c2ccc(O)cc2O)cc(N2CCOCC2)n1	-3	36	8	-9	70*	-12
COc1ncc(-c2ccc(N3C(c4ccsc4)=Cc4ccccc4C3CC(C)=O)cc2)cn1 (stereo not drawn)	-15	17	12	x	0	17
C[C@H]1CN([C@@H](C)CO)S(=O)(=O)c2ccc(-c3cccnc3)cc2O[C@H]1CN(C)C(=O)C1CC1	-11[16.7 µM]	x	-11	x	x	x
CN1CCc2ccccc2Cc2[nH]c3ccccc3c2CC1	71*	9	5	1	5	-1
SMILES	HIV Env fusion	PAX8 inh HTS	EWS-Fli block	N-glyco inh	MLL AF4-AF9 inh	FN deposit inh
CO[C@H]1CN(C)C(=O)c2ccc(NS(C)(=O)=O)cc2OC[C@@H](C)N(C(=O)C2CCCCC2)C[C@@H]1C	4[16.7 µM]	-5	-1	x	0	2
S=C1SCN(Cc2cccnc2)CN1Cc1cccnc1	-3	93*	29	1	-4	-3
C[C@H]1C(C(=O)N(C)C2CCCCC2)=Cc2c(n(-c3ccc(F)cc3)c(=O)n2CCCOc2ccccc2)C=C1c1ccccc1	-21	15	-6	x	84*	4
Cc1nn(C)c(C)c1S(=O)(=O)N1CCCC(C(=O)N2CCN(c3ccc(Cl)cc3)CC2)C1 (stereo not drawn)	63*	25	x	-1	x	10
O=C(c1ccccc1)c1ccc2ccccc2c1	x	-120	-107	0	-4	1
CC(=O)OCC1OC(n2ccc3ccccc32)C(OC(C)=O)C(OC(C)=O)C1OC(C)=O (stereo not drawn)	-55	x	x	1	x	13
CCC(=O)N(C)C[C@@H]1Oc2cc(-c3cccc(OC)c3)ccc2S(=O)(=O)N([C@@H](C)CO)C[C@H]1C	-10[16.7 µM]	x	-2	x	-4	-2
CNC[C@@H]1Oc2c(NC(=O)Nc3c(C)noc3C)cccc2C(=O)N([C@H](C)CO)C[C@H]1C	-39[16.7 µM]	-9	4	x	-5	2
COc1ccc(C)cc1NC(=O)Nc1cnccn1	-13	-5	8	20	3	x
C[C@H](CO)N1C[C@H](C)[C@H](CN(C)S(=O)(=O)c2ccccc2)OCCCC[C@H](C)Oc2ccc(NC(=O)CCCN(C)C)cc2C1=O	-8[16.7 µM]	-3	-1	x	4	3
FC(F)(F)c1cccc(Cn2c3[n+](c4ccc(C(F)(F)F)cc42)CCCCC3)c1	-15	19	8	-2	0	x
C[C@@H]1CN([C@@H](C)CO)C(=O)c2cc(C3=CCCC3)cnc2O[C@@H]1CN(C)Cc1ccc(C(=O)O)cc1	60*[16.7 µM]	11	0	x	-6	-2
CN(C(=O)c1cccc(NC(=O)Cc2cccc(NC(=O)C3CCCN(C(=O)C4CCCC4)C3)c2)c1)C1CCC1 (stereo not drawn)	14	6	-1	0	-4	11
C/C(=N\NC(=O)c1cccc2ccccc12)c1ccccn1	19	65*	-32	-15	-2	0
COc1ccccc1N(CC(=O)Nc1ccc(S(=O)(=O)N2CCOCC2)cc1)S(C)(=O)=O	14	10	6	-1	2	4
C/C=C/c1ccc2c(c1)O[C@H](CN(C)C(=O)NC(C)C)[C@@H](C)CN([C@H](C)CO)S2(=O)=O	1[16.7 µM]	x	-13	x	1	17
